Results from the EternaBench riboswitch data.

Tested on: MS2 coat protein
Assay: apparent Kd, MS2 coat protein; higher = weaker binding; RNA-MaP array; FMN 200 µM where present
Summary of the method: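 The apparent Kd comes from binding curves fitted cluster by cluster, filtered, and summarised as a median. Those curves followed SNAP-549-labelled MS2 coat protein from 0.7 or 1.5 nM, doubling to 3 µM, on Illumina sequencing-chip clusters where stalled E. coli RNA polymerase had transcribed the designs, without and then with constant ligand. The buffer was 100 mM Tris-HCl pH 7.5, 80 mM KCl, 4 mM MgCl2, BSA, DTT, yeast tRNA and Tween-20, and green signal was normalised to red-channel RNA signal and control-cluster median Fmax.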

[1] = designed as: OFF switch for flavin mononucleotide, no ligand
[2] = ligand present: flavin mononucleotide, designed as: OFF switch for flavin mononucleotide
[3] = designed as: ON switch for flavin mononucleotide, no ligand
[4] = ligand present: flavin mononucleotide, designed as: ON switch for flavin mononucleotide

Sequence | apparent Kd [1] [µM] | apparent Kd [2] [µM] | apparent Kd [3] [µM] | apparent Kd [4] [µM]
GCGUCAUGCAGAGGAUAUUGUUGCGGAUCUCUAUAAGAAGGCUGUACAUGAGGAUCACCCAUGUCACCACAUGAGGGUCACGUG | 0.0221 | 0.0412 |  | 
GUGAGUAGUCAGGAUAUGCUGUACAAAAGUACAGCAGAAGGGAUUACAUGAGGAUCACCCAUGUUUACUUCAUG | 0.0731 | 0.279 |  | 
AAUGUCUGAGGAUAUCGAAUAGUGUACAUGAGGAUCACCCAUGUUUUUAUUAGUAUAUUACGAGAAGGCAGUGGAA | 0.0178 | 0.0148 |  | 
GAGCUAUGAGGAUAUGCAUAUAUACGGUUUCGUGUGGUACUACAUGAGGAUCACCCAUGUAGAAGGCGUGGCUG | 0.0177 | 0.0151 |  | 
AGAGCCGGCACCGAGGAUAUUCAUAUUAAAACAUGAGGAUCACCCAUGUAGGCCAGAAGGCCUUGGGAGAAGGCGGAUCGGCUCG |  |  | 0.707 | 0.0395
CUUUAGUAAGGAUAUCAGCUUAGGAGGUUGGUAAUGAGAGCUGAGAAGGUACAUGAGGAUCACCCAUGUUAGUU | 0.0173 | 0.0197 |  | 
ACAAUAGUAUCUCAUGUAUUACAUGAGGAUCACCCAUGUAACUAGGAUAUGUAUUAGAAUUUACAACAGAAGGAGUUAUUAUGU | 0.00903 | 0.0177 |  | 
GUUAAGUGAGGAUAUGGUGAGUAGUGCCUGAGCGCUGCUCACCAGAAGGCACAUGAGGAUCACCCAUGUAUAAC | 0.023 | 0.036 |  | 
GCACGGCAUGUAGGAUAUCGAGCGCCGGGCGCUCGAGAAGGACAUGAGGAUCACCCAUGUACUCUCAGUGAGAGAGUGCUGUGC | 0.0187 | 0.0318 |  | 
GUCAGCUCGUGAGGAUAUACAACACUGCUUGGGCAGUGUAUUAAGAUCACAUGAGGAUCACCCAUGUAGAAGGCACGAGCUGAU | 0.0139 | 0.216 |  | 
ACCGUGUCAGGAUAUCCUGCUGUGCGGAAUCUGUAUUCACGGGAGAAGGGACAUGAGGAUCACCCAUGUUUGAG | 0.0196 | 0.0186 |  | 
GGAUCAAUAGUCCACAUGAGGAUCACCCAUGUAGUAUUUUACAAGGAUAUGGUGGGACUUCGUGGCCAGAAGGUGUAAAGGAUC |  |  | 0.194 | 0.0997
AUAUCCUAGAUAGGAUAUACUGAGGUUGAAUGGGUAGAAGGAUCGUUAGGGAAGACUACAUGAGGAUCACCCAUGUUGUUUAUU |  |  | 0.116 | 0.0929
AAAAUCAAGUCAGGAUAUCGUGCGGUUGGUCGUUACAUGAGGAUCACCCAUGUCUUCCGGUAGCUCGAGAAGGGACGUGAGCCC |  |  | 0.0186 | 0.00833
GCGUCAGAAUUAAUUGUGUCAUACAGAAGGCAAUAUUAAGGUUAAGACAUGAGGAUCACCCAUGUUGAGGAUAUGUAGUGACGC | 0.0105 | 0.0186 |  | 
CUGGUGUGAGGAUAUCAAAGACCUCGGUAAAGAACCGAGGAUGAGAAGGCACAUGAGGAUCACCCAUGUAACAA | 0.0233 | 0.0329 |  | 
UUUCUUGGGCAAGGAUAUCCUGUGCGGUUCUGGCUCGUGUCUGUCACAUGAGGAUCACCCAUGUGGGAGAAGGUGCCUGCGGUC | 0.00613 | 0.0061 |  | 
CAAUUUAUAACAGGAUAUAUAAUACAAUGGUUAAUAGAAGGGUUUAAUACAUGAGGAUCACCCAUGUCAUGUGUCAUAAUUACC | 0.023 | 0.0171 |  | 
GCACGGCAUGUAGGAUAUCGAGCUCCGGGAGCUCGAGAAGGACAUGAGGAUCACCCAUGUGCUCACAGUGAGUGAGCGCUGUGC | 0.0239 | 0.0935 |  | 
CCGGAAACGGGUAGCCAGACAUGAGGAUCACCCAUGUGAUCAGAGGAUAUGGAUCCUAAUUGGAUCCAGAAGGCUGUCAGCUAC |  |  | 0.554 | 0.0748
UCGACGAAAGUCGAACGAUGUAGCAGAAGGACAUGAGGAUCACCCAUGUCAGCUGUAACAGCCAUGUAGGAUAUGCUACAUCGU | 0.00451 | 0.00553 |  | 
UUCUUUCCUCAUGUACAUGAGGAACAUGAGGAUCACCCAUGUAGAAGGAUUUCCCUUAAAUUAAAAUAGGAUAUACAUAUAUUU | 0.0279 | 0.0247 |  | 
AUCCUACAUGAGGAUCACCCAUGUAAGGAUAUGCGGCGACGAGAUUGUCUAUACGGCCGCAGAAGGUACCCGGG | 0.0161 | 0.0186 |  | 
GAUUUCUCAUGAGGAUAUGCUCGCAUUUCAAGAGCAGAAGGUAUGUCAUUAGACAUGAGGAUCACCCAUGUAGUUAAGAUUGAA |  |  | 0.072 | 0.0447

Sequence | apparent Kd [1] [µM] | apparent Kd [2] [µM] | apparent Kd [3] [µM] | apparent Kd [4] [µM]
ACUAGAUGAGGAUAUGCAUAUUUUCGUGUUCUUCUAGAUUAACAUGAGGAUCACCCAUGUAGAAGGCGUCUGGA | 0.0178 | 0.026 |  | 
GCAUGGUGAGGAUAUGCAGAAGGGCAACGGUCAUCAUGACUACAUGAGGAUCACCCAUGUAGAAGGCACACAUG | 0.0443 | 0.0548 |  | 
GCGCAAGCAUGAGGAUAUGUAUUAAAUAAUAAUACAGAAGGCAUGUCAAAUGACAUGAGGAUCACCCAUGUUGGCAAACUGCGC |  |  | 0.0464 | 0.013
GUAGCUAUCGGAGGAUAUUCAUAGCGGAAACGGACAUGAGGAUCACCCAUGUGGCGAAAGCCUUGGGAGAAGGCCGAUAGCUAC |  |  | 0.0396 | 0.0081
CAGCUGAAUGUGAGGAUAUGUCUAGCUUCGGCUAGACAGAAGGCACAUGAGGAUCACCCAUGUCUCAACAGCUG | 0.0367 | 0.488 |  | 
GAGAUCAUCACAGGAUAUGCAUUCCAUAAGUGGGCAGAAGGGUGAGAUUCAAGUGGACAUGAGGAUCACCCAUGUAUACUGCCU |  |  | 0.0331 | 0.0173
GGAUAGGACAGAGGAUAUACGUGCUAGAGAUACUAGCAAAAUUUCCUCACAUGAGGAUCACCCAUGUAGAAGGCUGUCCUAUUG | 0.0156 | 0.46 |  | 
AAAAUGUGUACAUGAGGAUCACCCAUGUAUCGACUCCAAAGCAAGGAUAUGAUCAUGGGAAUUGGUCAGAAGGUGCAGGGUCUG |  |  | 0.205 | 0.0258
UCUGUCGUUGUGAGGAUAUGCCCAAAUAAAAGCGGGCAGAAGGCACAUGAGGAUCACCCAUGUCCUGCGGUUUU | 0.0214 | 0.237 |  | 
UUAUUUUUACAGAAGGUUUAAUACUAUGUAUGAGAAGGAUAUGUAACAUGAGGAUCACCCAUGUUUUAUUUAUAUGAGGUUCGU | 0.0138 | 0.0125 |  | 
UUAUUACAUGAGGAUCACCCAUGUGAGGAUAUCGAUGUAACUAGCAGCGUGCGGGACUCGAGAAGGCACUUGGA | 0.0611 | 0.144 |  | 
GAUCAACAUGAGGAUCACCCAUGUGAGGAUAUGAUACUAUGUACUUCGGUACAUAGUAUCAGAAGGCACUAGGA | 0.0656 | 0.192 |  | 
AAGUAAGGAGGAUAUACGUCAUAGACCGCAAUAUGUCAUAGACAUGAGGAUCACCCAUGUAGAAGGCUUUAACA | 0.0347 | 0.0262 |  | 
GUGACGAAUGUAGGAUAUGCUGAGGAAUACUCAGCAGAAGGACAUGAGGAUCACCCAUGUACUAAUAGUGAUAAUAAACGUCAC | 0.0156 | 0.0776 |  | 
AAUUUACAGCUAGGAUAUACAUGAGGAUCACCCAUGUAAUCAUAUGAUAUUUUUUUUGUAUGAGUGUAGAAGGAGCAAAUAAAA | 0.00938 | 0.00869 |  | 
UCCACUGCUGAGAAGGGAUACGGCUGGGUCGCAUCAGGAUAUCGAUACAGUGCAGCAUGAGGACAUGAGGAUCACCCAUGUGUG |  |  | 0.081 | 0.027
UAAAUACAUGAGGAUCACCCAUGUCAAAAGACAUGAGGAUAUGUACAGUCUUCGGUCUGUACAGAAGGCAUGAAUA |  |  | 0.464 | 0.035
GCUCUAUGCUAGAAGGCGUGAAACAUGAGGAUCACCCAUGUCAGAGAUAUGAGGAUAUAGCAUAGAGCAAAAGACGGAAACGUC |  |  | 0.0134 | 0.00541
AAAAAAAAAAGUCAGGAUAUACAAAUUUUUACAUGAGGAUCACCCAUGUUAAAAAAAAAAAAAAAGUAGAAGGGACAAAAAAAAAA |  |  | 0.0209 | 0.0169
CGUGUGUGAACAGGAUAUUGGAACGUACCUCGCCACAUGAGGAUCACCCAUGUCGUUGCUCACGCCAAGAAGGGUUUACGCCUA |  |  | 0.248 | 0.226
CAGCGAUAGCUAAAGUAUCUAUCAGAGGAUAUUCAUGAAACAUGAGGAUCACCCAUGUGAAACUGGGAGAAGGCUGAUAGAUAG |  |  |  | 0.00592
UUUAUUUUUACAGGAUAUCAUCUAUAUAACUCAUGCACAUGUUUACAUGAGGAUCACCCAUGUUUUGAGAAGGGUAAUGAAACA |  |  | 0.44 | 0.228
CAAAUUGCAGGAUAUACUGGGCCAGAGCCAUCGUGUAUUCCACAUGAGGAUCACCCAUGUAGAAGGGCACGUAC | 0.0272 | 0.0991 |  | 
GGCUCAUUGACAUUAAUGUGCAGACAGGAUAUCCACGGCGGUUCCUACAUGAGGAUCACCCAUGUGGAGAAGGGUCGCUAAUGG | 0.0144 | 0.033 |  | 
